# Paper PMC10559049 (Heliyon, 2023)
# Columns and labels:
# [1] = test system: LPS-treated BV2 microglial cells; conditions: 15 μmol; cited from earlier work
# [2] = named as a side effect restricting use; cited from earlier work
# [3] = named as a side effect restricting use; cited from earlier work; remark: listed apart in the source
# [4] = target: T1, sEH (Homo sapiens, UniProt P34913); experiment: biochemical
# T1 sequence (P34913 1-555): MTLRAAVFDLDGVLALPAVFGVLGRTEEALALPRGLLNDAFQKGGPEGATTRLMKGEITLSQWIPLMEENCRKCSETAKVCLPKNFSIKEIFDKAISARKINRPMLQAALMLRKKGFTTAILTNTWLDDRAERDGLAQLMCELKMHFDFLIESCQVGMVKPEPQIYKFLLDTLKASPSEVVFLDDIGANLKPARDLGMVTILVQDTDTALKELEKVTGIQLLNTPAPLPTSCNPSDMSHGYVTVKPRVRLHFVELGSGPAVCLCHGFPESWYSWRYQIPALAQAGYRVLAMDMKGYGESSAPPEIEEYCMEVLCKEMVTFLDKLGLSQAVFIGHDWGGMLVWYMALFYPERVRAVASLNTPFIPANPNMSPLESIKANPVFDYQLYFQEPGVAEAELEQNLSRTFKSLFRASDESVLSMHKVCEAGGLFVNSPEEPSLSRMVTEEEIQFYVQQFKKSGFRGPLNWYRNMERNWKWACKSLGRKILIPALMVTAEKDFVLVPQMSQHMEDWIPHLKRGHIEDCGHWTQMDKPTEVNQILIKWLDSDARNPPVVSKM
# [5] = target: T1, sEH; experiment: Enzyme kinetics analysis; assay type: biochemical
# Outline: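 Recombinant human sEH (250 ng/mL) in 25 mM Tris–HCl, pH 7.0, with 0.1 mg/mL BSA, mixed with inhibitor in methanol, then PHOME substrate added at several concentrations. Product fluorescence was read at ex 330/em 465 nm. Initial velocities at each fixed inhibitor concentration were plotted double-reciprocally (Lineweaver–Burk) to assign inhibition mode and derive Ki. Triplicates in three independent experiments, mean ± SEM.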
# [6] = test system: sEH; conditions: derived from the leaves of Capsicum chinense; cited from earlier work
compound,measurement,setting,value
"O=C(C=Cc1cc(O)c2c(c1)C(C(=O)NCCc1ccc(O)cc1)C(c1ccc(O)c(O)c1)O2)NCCc1ccc(O)cc1 (stereo not shown) [3,3′-demethyl-grossamide]",anti-neuroinflammatory activities via TNF-α suppression,[1],exerted anti-neuroinflammatory activities
"O=C(O)CCCCCCCCCCCNC(=O)NC12CC3CC(CC(C3)C1)C2 [AUDA, 12-(3-adamantane-1-yl-ureido)-dodecanoic acid]",metabolic stability,[2],metabolic instability
same,water solubility,[3],limited water solubility
"COc1cc([C@@H]2Oc3c(OC)cc(/C=C/C(=O)NCCc4ccc(O)cc4)cc3[C@H]2C(=O)NCCc2ccc(O)cc2)ccc1O [Compound 5, grossamide]",IC50,[4],3.3 ± 0.3 µM
same,Ki,[5],1500 nM
same,Inhibition type,[5]; Lineweaver-Burk plots,Competitive
O=C(/C=C/c1ccc(O)cc1)NCCc1ccc(O)cc1 [N-trans-Coumaroyltyramine],mode of inhibition against sEH,[6],competitive inhibition
COc1cc(/C=C/C(=O)NCCc2ccc(O)cc2)ccc1O [N-trans-feruloyltyramine],mode of inhibition against sEH,[6],competitive inhibition
COc1cc(/C=C(C(=O)NCCc2ccc(O)cc2)\C(=C/c2ccc(O)c(OC)c2)C(=O)NCCc2ccc(O)cc2)ccc1O [cannabisin G],anti-neuroinflammatory activities via TNF-α suppression,[1],exerted anti-neuroinflammatory activities
coumaroyl-amino butanol glucopyranoside,anti-neuroinflammatory activities via TNF-α suppression,[1],exerted anti-neuroinflammatory activities
